Measurements reported in ChEMBL document CHEMBL2346506, “Cytotoxicity and modulation of cancer-related signaling by (Z)- and (E)-3,4,3',5'-tetramethoxystilbene isolated from Eugenia rigida” (J Nat Prod, 2013).
Calls of active or inactive are those of the source. The rule behind the calls is not given here.

Experiments:
SK-MEL = test: Cytotoxicity against human SK-MEL cells assessed as growth inhibition measured after 48 hrs by Neutral Red dye assay
[1] = Inhibition of Ets signaling pathway in human HeLa cells assessed as measured as lowest concentration required 50 to 60 % inhibition of PMA induced luciferase treated 30 mins before induction; assay type: cell-based
Method in brief: (§1)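 Reporter assay in cells transfected with pathway luciferase plasmids. Cells plated at 0.015 × 10⁶ per well in 10% FBS, switched after 24 h to DMEM with 1% FBS, then transfected. 24 h after transfection, compound (final 40, 60, 80 or 100 μM) was added, followed 30 min later by inducer (IL-6, TGF-β, wnt3a or PMA). Luciferase was read 4 or 6 h after induction (6 h for Notch, Wnt, Hedgehog). Value is the IC50 or the lowest concentration giving maximal 50–60% inhibition; two independent experiments.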

HeLa [2] = test: Inhibition of Stat3 signaling pathway in human HeLa cells assessed as measured as lowest concentration required 50 to 60 % inhibition of IL-6 induced luciferase treated 30 mins before induction; assay type: functional
Method in brief: as §1

[3] = molecular target: Myc proto-oncogene protein (Homo sapiens) (UniProt P01106); test: Inhibition of Myc signaling pathway in human HeLa cells assessed as measured as lowest concentration required 50 to 60 % inhibition of PMA induced luciferase treated 30 mins before induction; assay type: cell-based
Method in brief: as §1

[4] = Inhibition of Notch signaling pathway in human HeLa cells assessed as inhibition of PMA induced luciferase treated 30 mins before induction; assay type: cell-based
Method in brief: as §1

LLC-PK1 = test: Cytotoxicity against pig LLC-PK1 cells assessed as growth inhibition measured after 48 hrs by Neutral Red dye assay; details: Sus scrofa, LLC-PK1, 48 h
[5] = Inhibition of Notch signaling pathway in human HeLa cells assessed as measured as lowest concentration required 50 to 60 % inhibition of PMA induced luciferase treated 30 mins before induction; assay type: cell-based
Method in brief: as §1

[6] = Inhibition of AP1 signaling pathway in human HeLa cells assessed as inhibition of PMA induced luciferase at 100 uM treated 30 mins before induction; assay type: cell-based
Method in brief: as §1

HeLa [7] = test: Cytotoxicity against human HeLa cells assessed as growth inhibition measured at 100 uM after 48 hrs by Neutral Red dye assay
BT-549 = test: Cytotoxicity against human BT549 cells assessed as growth inhibition measured at 100 uM after 48 hrs by Neutral Red dye assay
HeLa [8] = test: Inhibition of smad3/4 signaling pathway in human HeLa cells assessed as measured as lowest concentration required 50 to 60 % inhibition of TGF-beta induced luciferase treated 30 mins before induction; assay type: functional
Method in brief: as §1

[9] = Inhibition of Wnt signaling pathway in human HeLa cells assessed as measured as lowest concentration required 50 to 60 % inhibition of Wnt3a induced luciferase treated 30 mins before induction; assay type: cell-based
Method in brief: as §1

[10] = Inhibition of NFkappaB signaling pathway in human HeLa cells assessed as inhibition of PMA induced luciferase treated 30 mins before induction; assay type: cell-based
Method in brief: as §1

Vero = test: Cytotoxicity against african green monkey Vero cells assessed as growth inhibition measured after 48 hrs by Neutral Red dye assay; details: Chlorocebus sabaeus
HL-60 = test: Cytotoxicity against human HL60 cells assessed as growth inhibition measured after 48 hrs by XTT assay; assay type: functional, cell-based; details: HL-60, 48 h
[11] = Inhibition of E2F signaling pathway in human HeLa cells assessed as inhibition of PMA induced luciferase at 100 uM treated 30 mins before induction; assay type: cell-based
Method in brief: as §1

[12] = Inhibition of Wnt signaling pathway in human HeLa cells assessed as inhibition of Wnt3a induced luciferase treated 30 mins before induction; assay type: cell-based
Method in brief: as §1

[13] = Inhibition of NFkappaB signaling pathway in human HeLa cells assessed as measured as lowest concentration required 50 to 60 % inhibition of PMA induced luciferase treated 30 mins before induction; assay type: cell-based
Method in brief: as §1

KB = test: Cytotoxicity against human KB cells assessed as growth inhibition measured at 100 uM after 48 hrs by Neutral Red dye assay
HeLa [14] = test: Inhibition of Stat3 signaling pathway in human HeLa cells assessed as inhibition of IL-6 induced luciferase treated 30 mins before induction; assay type: functional, cell-based
Method in brief: as §1

HeLa [15] = test: Inhibition of smad3/4 signaling pathway in human HeLa cells assessed as inhibition of TGF-beta induced luciferase treated 30 mins before induction; assay type: functional, cell-based
Method in brief: as §1

[16] = molecular target: Forkhead box protein O1 (Homo sapiens) (UniProt Q12778); test: Inhibition of FoxO signaling pathway in human HeLa cells assessed as inhibition of luciferase at 100 uM […]; assay type: cell-based
SK-OV-3 = test: Cytotoxicity against human SKOV3 cells assessed as growth inhibition measured after 48 hrs by Neutral Red dye assay; details: SK-OV-3, 48 h
[17] = Inhibition of Ets signaling pathway in human HeLa cells assessed as inhibition of PMA induced luciferase treated 30 mins before induction; assay type: cell-based
Method in brief: as §1

[18] = Inhibition of Hedgehog signaling pathway in human HeLa cells assessed as inhibition of PMA induced luciferase treated 30 mins before induction; assay type: cell-based
Method in brief: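 HeLa cells plated at 0.015 × 10⁶/well in 10% FBS medium, switched after 24 h to DMEM with 1% FBS, then transfected with a Hedgehog luciferase reporter. After 24 h, compounds were added at 40, 60, 80 or 100 μM final, 30 min before PMA. Luciferase was read 6 h later. The value is the IC50 or lowest concentration giving maximal 50–60% inhibition, from two independent experiments.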

[19] = Inhibition of Hedgehog signaling pathway in human HeLa cells assessed as measured as lowest concentration required 50 to 60 % inhibition of PMA induced luciferase treated 30 mins before induction; assay type: cell-based
Method in brief: as §1

Myc proto-oncogene protein (Homo sapiens), sequence (P01106 whole entry): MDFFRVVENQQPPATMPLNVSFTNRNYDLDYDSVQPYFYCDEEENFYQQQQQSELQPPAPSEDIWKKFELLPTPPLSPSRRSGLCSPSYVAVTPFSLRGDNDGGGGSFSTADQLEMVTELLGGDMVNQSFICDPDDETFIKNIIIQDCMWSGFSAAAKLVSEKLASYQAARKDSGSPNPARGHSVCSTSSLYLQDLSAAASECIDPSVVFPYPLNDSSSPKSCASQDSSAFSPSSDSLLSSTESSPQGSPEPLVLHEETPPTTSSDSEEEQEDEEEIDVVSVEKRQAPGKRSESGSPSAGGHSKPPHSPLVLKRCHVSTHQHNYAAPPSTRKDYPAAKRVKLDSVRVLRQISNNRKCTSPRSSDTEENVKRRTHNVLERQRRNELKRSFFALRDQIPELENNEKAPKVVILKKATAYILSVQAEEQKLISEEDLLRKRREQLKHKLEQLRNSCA
Forkhead box protein O1 (Homo sapiens), sequence (Q12778 whole entry): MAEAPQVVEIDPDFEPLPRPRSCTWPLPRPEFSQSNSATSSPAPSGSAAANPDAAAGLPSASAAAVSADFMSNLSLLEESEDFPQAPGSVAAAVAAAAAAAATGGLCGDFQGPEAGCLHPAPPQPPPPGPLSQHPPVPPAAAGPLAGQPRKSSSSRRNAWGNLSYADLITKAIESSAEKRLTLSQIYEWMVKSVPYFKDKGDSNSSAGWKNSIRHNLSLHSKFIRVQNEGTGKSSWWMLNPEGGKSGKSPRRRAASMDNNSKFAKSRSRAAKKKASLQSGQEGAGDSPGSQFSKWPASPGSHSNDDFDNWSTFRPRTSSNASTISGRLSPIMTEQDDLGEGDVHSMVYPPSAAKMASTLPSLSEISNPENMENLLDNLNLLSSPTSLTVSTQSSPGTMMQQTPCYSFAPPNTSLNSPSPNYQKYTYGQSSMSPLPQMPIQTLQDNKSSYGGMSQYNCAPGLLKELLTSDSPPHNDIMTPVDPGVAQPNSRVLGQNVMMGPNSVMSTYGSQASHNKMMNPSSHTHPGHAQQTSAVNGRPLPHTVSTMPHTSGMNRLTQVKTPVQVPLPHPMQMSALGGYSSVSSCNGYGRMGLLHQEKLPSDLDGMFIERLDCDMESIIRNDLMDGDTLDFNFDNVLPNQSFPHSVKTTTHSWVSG

Oc1ccc(/C=C/c2cc(O)cc(O)c2)cc1 [RESVERATROL]
IC50 (SK-MEL): 47.3 µM | MED [1]: 55 µM | MED (HeLa [2]): 53 µM | MED [3]: 55 µM | IC50 [4]: 40 µM | IC50 (LLC-PK1): 52.5 µM | MED [5]: 40 µM | inhibition [6]: < 40% | growth inhibition (GI) (HeLa [7]): inactive | growth inhibition (GI) (BT-549): inactive | MED (HeLa [8]): 33 µM | MED [9]: 70 µM | IC50 [10]: 50 µM | IC50 (Vero): 73.6 µM | IC50 (HL-60): 31.8 µM | inhibition [11]: < 40% | IC50 [12]: 60 µM | MED [13]: 60 µM | growth inhibition (GI) (KB): inactive | IC50 (HeLa [14]): 70 µM | IC50 (HeLa [15]): 50 µM | inhibition [16]: < 40% | IC50 (SK-OV-3): 113 µM | IC50 [17]: 50 µM | IC50 [18]: 40 µM | MED [19]: 40 µM
